We go through 17 compounds from ChEMBL document CHEMBL1157350, “The structure-activity relationship study on 2-, 5-, and 6-position of the water soluble 1,4-dihydropyridine derivatives blocking N-type calcium channels” (Bioorg Med Chem Lett, 2008).

≈ marks a conversion by molar mass, not a printed value.

As a reminder, the IC50 is the concentration needed to halve the response being measured. As usually defined, the inhibition is the share of the control response that was lost under treatment. As a reminder, the solubility is how much of the substance goes into solution per volume. Higher therefore signals a readily soluble substance. By logD is commonly meant the decadic logarithm of the distribution of all forms, ionised or not, between an organic phase and buffer at a given pH. The low end stands for lower lipophilicity, the high end for higher lipophilicity.

A short description of data set [1]: Inhibition of voltage-dependent N-type calcium channel in human IMR32 cells assessed as effect on calcium influx. It counts as cell-based. The settings on record: IMR-32.
The target of data set [2] is Voltage-gated L-type calcium channel (Rattus norvegicus, UniProt P22002+Q02485+P27732). As to the kind of experiment: Inhibition of voltage-dependent L-type calcium channel in rat thoracic aorta ring assessed as effect on high K+ induced contraction by Magnus method. It counts as tissue-based.
Another data set is filed under the species Rattus norvegicus. As to the kind of experiment: Inhibition of voltage-dependent N-type calcium channel in rat superior cervical ganglion neurons assessed as effect on Ba2+ current at holding potential of -60 mV at 10 uM by electrophysiology. It counts as tissue-based.
The nature of data set [3]: Aqueous solubility of the compound. Type of data set: physicochemical. To be noted: buffer. Put shortly: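 Aqueous suspension left overnight, centrifuged at 10,000 rpm for 5 min; supernatant diluted and quantified by HPLC.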
Data set [4] can be described thus: Distribution coefficient, log D of the compound. Type of data set: physicochemical. To be noted: octanol/water. Put shortly:
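Calculated logD at pH 7.4 (PrologD).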

For the compound `COC(OC)C1=C(C(=O)OC/C=C/c2cccc(Cl)c2)C(c2cccc(Cl)c2)C(C(=O)O)=C(C)N1` (stereo unspecified), the IC50 in data set [1] was found to be 1.4 µM; in data set [2], 1 µM.
On to `COC(OC)C1=C(C(=O)OC/C=C/c2ccc(Cl)cc2)C(c2cccc(Cl)c2)C(C(=O)O)=C(C)N1` (stereo unspecified), for which the IC50 in data set [1] came to 1.7 µM; in data set [2], 1.4 µM.
With `CN[C@@H](CC(C)C)C(=O)NCCCC(c1ccc(F)cc1)c1ccc(F)cc1`, in the data set listed under Rattus norvegicus, the inhibition turned out to be 83%.
As to `COc1ccccc1/C=C/COC(=O)C1=C(C(OC)OC)NC(C)=C(C(=O)O)C1c1cccc(Cl)c1` (stereo unspecified), the IC50 stood at 2.5 µM in data set [1] and 5.9 µM in data set [2]. Moreover, in data set [3], the solubility amounted to 10.2 mg/mL (≈ 19.8 mM). In data set [4], this compound gave a logD of 1.2.
Consider `COC(OC)C1=C(C(=O)O)C(c2cccc(Cl)c2)C(C(=O)OC/C=C/c2ccccc2)=C(C)N1` (stereo unspecified), for which the results for the IC50 in data set [1] and in data set [2] were 3.9 µM and 1.3 µM, respectively.
In the case of `CC1=C(C(=O)O)C(c2cccc([N+](=O)[O-])c2)C(C(=O)OC/C=C/c2ccccc2)=C(C)N1` (stereo unspecified), the IC50 in data set [1] amounted to 3.5 µM.
As for `COC(OC)C1=C(C(=O)OC/C=C/c2ccc(C(F)(F)F)cc2)C(c2cccc(Cl)c2)C(C(=O)O)=C(C)N1` (stereo unspecified), the IC50 was determined as 2 µM in data set [1] and 3.2 µM in data set [2].
Consider `CC1=C(C(=O)O)C(c2cccc(Cl)c2)C(C(=O)OC/C=C/c2ccccc2)=C(C#N)N1` (stereo unspecified), for which the IC50 is 5.8 µM in data set [1] and 2 µM in data set [2].
Regarding `CC1=C(C(=O)O)C(c2cccc(Cl)c2)C(C(=O)OCCC(c2ccccc2)c2ccccc2)=C(C(F)(F)F)N1` (stereo unspecified), the IC50 in data set [1] was 1.7 µM. The solubility in data set [3] is 3.5 mg/mL (≈ 6.3 mM). The logD in data set [4] is 3.51.
For the compound `COc1ccc(/C=C/COC(=O)C2=C(C(OC)OC)NC(C)=C(C(=O)O)C2c2cccc(Cl)c2)cc1` (stereo unspecified), the IC50 in data set [1] is 2.1 µM; in data set [2] it was 0.54 µM.
The like results for `CCC1=C(C(=O)OC/C=C/c2ccccc2)C(c2cccc(Cl)c2)C(C(=O)O)=C(C)N1` (stereo unspecified) were, in that order, 0.81 µM and 0.007 µM.
With `COC(OC)C1=C(C(=O)OC/C=C/c2ccccc2)C(c2cccc(Cl)c2)C(C(=O)O)=C(C)N1` (stereo unspecified), the IC50 in data set [1] amounted to 3 µM; in data set [2] it was 8.1 µM. Moreover, the inhibition in the data set filed under Rattus norvegicus was determined as 85%. The solubility in data set [3] was greater than 15 mg/mL. Moreover, the logD in data set [4] was 1.29.
Consider `COc1cccc(/C=C/COC(=O)C2=C(C(OC)OC)NC(C)=C(C(=O)O)C2c2cccc(Cl)c2)c1` (stereo unspecified), for which the IC50 in data set [1] stood at 3 µM; in data set [2], 4.4 µM.
As for `COC(OC)C1=C(C(=O)OC/C=C/c2ccc(F)cc2)C(c2cccc(Cl)c2)C(C(=O)O)=C(C)N1` (stereo unspecified), the IC50 in data set [1] amounted to 1.8 µM; in data set [2] it was 2 µM.
Regarding `COC(OC)C1=C(C(=O)OC/C=C/c2ccccc2Cl)C(c2cccc(Cl)c2)C(C(=O)O)=C(C)N1` (stereo unspecified), the values for the IC50 in data set [1] and in data set [2] were 1.8 µM and 0.7 µM, respectively.
For `CC1=NC(C)=C(C(=O)O)C(c2cccc(Cl)c2)/C1=C(\O)OC/C=C/c1ccccc1` (stereo unspecified), the IC50 in data set [1] was 1 µM.
Still for that read-out and setting: the same measure for `COCCOC(=O)C1=C(C)NC(C)=C(C(=O)OC/C=C/c2ccccc2)C1c1cccc([N+](=O)[O-])c1` (stereo unspecified) [CILNIDIPINE]: 1.6 µM.
